Compound activity: PubChem, Johns Hopkins Ion Channel Center
MrgX1 antag: blocks BAM8-22 activation of human MrgX1 receptor. Q96LB2. MRGX1-HEK293 calcium flux, Fluo-4, BAM8-22 antagonism; stronger effect = lower value. B-score at 10 µM. hit rate 1.3% among 310,000. AID 588676;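 active = calcium-response B-score plate-corrected more than 3 library SD below zero, starting fluorescence within 5 deviations, no agonist response on first addition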;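 also: peak minus trough fluorescence over baseline after final BAM8-22 challenge near maximal dose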
Target sequence (Q96LB2 whole entry, looked up): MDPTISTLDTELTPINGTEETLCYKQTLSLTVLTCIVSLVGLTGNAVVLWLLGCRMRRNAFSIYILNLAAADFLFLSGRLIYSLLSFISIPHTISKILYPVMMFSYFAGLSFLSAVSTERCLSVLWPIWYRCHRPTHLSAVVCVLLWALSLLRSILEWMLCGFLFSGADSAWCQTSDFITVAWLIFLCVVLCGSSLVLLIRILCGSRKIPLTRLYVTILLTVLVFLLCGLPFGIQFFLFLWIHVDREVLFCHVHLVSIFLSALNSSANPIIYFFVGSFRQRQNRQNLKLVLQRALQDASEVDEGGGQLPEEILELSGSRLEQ
RGS4 act: potentiators or activators of RGS4; HEK293 M3R/inducible RGS4, carbachol calcium flux Fluo4; stronger effect = lower value; B-score at 10 µM; hit rate 0.92% among 310,000; AID 463111;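 active = B-score of the integrated calcium signal more than 4 SD below the library mean, with starting fluorescence not abnormally high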;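 also: negative B-score means reduced calcium response which marks RGS4 activation or potentiation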
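Assay system: HEK293 FlpIn-TREx cells, stable M3R, doxycycline-inducible RGS4 / Probe or stimulus: carbachol, ECmax concentration / Times: overnight RGS4 induction, 30 min dye load 37 °C, 20 min compound RT / Signal: kinetic calcium fluorescence imaging with Fluo4-AM dye, 2 µM / Measure: Agonist-evoked peak-minus-minimum fluorescence over baseline, integrated ratio, B score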
MrgX1 allo act: human MrgX1 positive allosteric modulation, primary screen; hit rate 0.63% among 310,000; B-score at 10 µM; MrgX1-HEK293, Fluo-4 calcium flux, FDSS; stronger effect = higher value;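 active = plate-corrected calcium response at least 3 library SD above typical, normal starting fluorescence, not activating the receptor alone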;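 also: compound read alongside a low EC10 to EC30 dose of BAM8-22 agonist; peak minus trough fluorescence over baseline measured at the second addition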
RGS4 block: inhibitors of human RGS4. P49798. HEK293 M3R/RGS4 inducible, Fluo-4 calcium flux; stronger effect = higher value; triggered by carbachol at its EC20. B-score at 10 µM. hit rate 0.45% among 310,000. AID 463165;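 active = B-score, a plate-corrected calcium signal, over three deviations above library mean, with baseline fluorescence within five deviations of library mean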;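 also: RGS4 expression induced by doxycycline in cells with stable M3 receptor; B-score is computed from the integrated fluorescence ratio over baseline after carbachol; higher B-score means a larger calcium signal and so more RGS4 inhibition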
Target sequence (P49798 whole entry, looked up): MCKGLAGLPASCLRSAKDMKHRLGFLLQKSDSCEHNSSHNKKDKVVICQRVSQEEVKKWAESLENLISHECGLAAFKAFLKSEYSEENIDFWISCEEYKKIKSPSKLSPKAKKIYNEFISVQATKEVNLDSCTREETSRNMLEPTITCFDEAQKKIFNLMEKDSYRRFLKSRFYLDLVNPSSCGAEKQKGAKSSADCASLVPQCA
MrgX1 agonist: agonists of human MrgX1 receptor. Q96LB2. MrgX1-HEK293 cells, Fluo-4 calcium fluorescence, agonist mode; stronger effect = higher value. B-score at 10 µM. hit rate 0.44% among 310,000;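 active = calcium response B-score plate-corrected fluorescence ratio at least 3 library SD, with starting fluorescence B-score inside 5 SD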
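Material – MrgX1-expressing HEK293 cells · Input – 15,000 cells seeded per well · Dosing – compound as first of three additions · Times – overnight seeding, then 1 h dark dye loading · Measured by – kinetic Fluo-4 NW fluorescence of intracellular calcium · Read-out – B-scored fluorescence response ratio · Benchmarks – positive and negative control wells on each plate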
Kir21 inh: Kir2.1 (mouse) channel inhibition; P35561; HEK293-Kir2.1, FluxOR thallium flux fluorescence; stronger effect = lower value; B-score at 10 µM; hit rate 0.85% among 310,000;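 active = fluorescence ratio B-score at or below minus 3 SD of library scores, with starting-brightness B-score within 2 SD, cut at about -4.2 in these data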;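 also: channel flux triggered by added potassium and thallium sulfate stimulus; B-score of peak minus minimum fluorescence over baseline after thallium stimulus; more negative B-score means stronger Kir2.1 block with less thallium influx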
MrgX1 antag conf: confirmation of human MrgX1 receptor antagonists; shares compounds with MrgX1 antag; MrgX1-HEK293, BAM8-22 calcium flux, Fluo-4; stronger effect = lower value; remaining BAM8-22 calcium response % of control (stronger effect = lower value), % at 10 µM; hit rate 19% among 2,300; AID 602420;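 active = remaining agonist calcium response no higher than 100% minus 3 SD of agonist-only control wells, with starting fluorescence near control levels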;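 also: agonist BAM8-22 given at a near maximal EC90 to ECmax level; peak minus minimum fluorescence divided by baseline after agonist addition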
HEK293 Ca flux: MrgX1 antagonist counter-screen hit in parental HEK293 cells; shares compounds with MrgX1 antag; Fluo-4 calcium fluorescence, FDSS; fluorescence ratio F(max-min)/F0 at 10 µM; hit rate 2% among 4,000; AID 624111;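 active = duplicate-averaged calcium fluorescence ratio at least three times the standard deviation of buffer wells, a nonspecific response in parental cells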
HEK293 Ca counter: activity in parental HEK293 cells without MrgX1 | parental HEK293 calcium flux, Fluo-4 fluorescence ratio; stronger effect = higher value | hit rate 0.4% among 4,000 | shares compounds with MrgX1 antag | fluorescence ratio F(max-min)/F0 at 10 µM | AID 624114;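 active = calcium fluorescence ratio, averaged over duplicates, at least 3 SD of the buffer-well ratio, meaning a nonspecific response in receptor-free cells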;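 also: untransfected parental HEK293 lacking MrgX1 used as counterscreen for MrgX1 allosteric activators; fluorescence change taken during the second addition on a kinetic imager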
HEK293 Ca cntr2: MrgX1 activator counter-screen hit in parental HEK293 cells | shares compounds with MrgX1 antag | Fluo-4 calcium fluorescence (FDSS); stronger effect = higher value | fluorescence ratio F(max-min)/F0 at 10 µM | hit rate 8.7% among 4,000 | AID 624115;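 active = calcium fluorescence ratio at least three times the spread of buffer wells, meaning a non-specific response in parental cells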
* = called active by the depositor; i = inactive; · = no result shown. The list is not random: actives were taken first. Their share in the collection is about 4.1%.

SMILES	MrgX1 antag	RGS4 act	MrgX1 allo act	RGS4 block	MrgX1 agonist	Kir21 inh	MrgX1 antag conf	HEK293 Ca flux	HEK293 Ca counter	HEK293 Ca cntr2
COc1ccc(-c2[nH]c(-c3ccc(F)cc3)nc2SCC(=O)NC2CCCC2)cc1	i	i	i	i	i	0	·	·	·	·
O=C(CNC(c1ccccc1)c1ccccc1)Nc1c(F)cccc1F	i	i	i	i	i	-2.1	·	·	·	·
Cc1ccc2ncnc(-c3ccccc3)c2c1	i	i	i	i	i	0.34	·	·	·	·
Cn1c(=N)n(CC(=O)c2ccc(Br)s2)c2ccccc21	i	i	i	i	i	2.4	·	·	·	·
CCOC(=O)c1c(-c2ccccc2)csc1NC(=O)/C(C#N)=C/c1ccc(OC)c(OC)c1	i	i	i	i	i	2	·	·	·	·
CCOC(=O)C[C@H]1c2cc(F)ccc2S(=O)(=O)N1C1CCCCC1	-6.4*	i	i	i	i	-0.92	i	i	i	i
Cn1c(=O)cc(OCC(=O)NCc2cccs2)c2ccccc21	-7.1*	i	i	i	i	0	i	i	i	i
O=C1CCCN1CCC12CC3CC(CC(C3)C1)C2	-4.7*	i	i	i	i	-0.75	i	i	i	i
CCSc1nc2cc(OC)c(OC)cc2c(=O)n1CC	-4.8*	i	i	i	i	-2.7	i	i	i	i
COC(=O)c1cccnc1NC(=S)NC1CCCCC1	-4.8*	i	i	i	i	1.2	i	i	i	i
C[C@H]1CN=C(Nc2ccccc2)N1CCCC1CCCCC1	-6.1*	i	i	i	i	-0.24	i	i	i	i
O=C1CCCC/C1=C/Nc1cccc(C(F)(F)F)c1	i	i	i	i	i	-1.3	·	·	·	·
CC(=O)Nc1ccc(NC(=O)Cn2cnc3c(nnn3Cc3ccc(F)cc3)c2=O)cc1	-6.8*	i	i	i	i	0.3	i	i	i	i
Cc1ccc(C(C)C)c(OCC(=O)N2CCOCC2)c1	-6*	i	i	i	i	0.26	i	i	i	i
CCn1c(SCC(=O)c2ccc3c(c2)OCCO3)nnc1C(C)C	-4.7*	·	i	·	i	·	i	i	i	i
COc1cc(-c2nc(-c3ccc(NC(=O)c4ccc(Br)o4)cc3)no2)cc(OC)c1OC	i	i	i	i	i	0.13	·	·	·	·
CNCCOc1ccccc1C(C)(C)C	i	i	i	i	i	-0.48	·	·	·	·
Cc1cccc(C)c1NC(=S)N(CCCN1CCOCC1)Cc1cccnc1	-4.9*	i	i	i	i	-0.2	i	i	i	i
CCOc1ccc(C(NC(C)=O)c2ccc(OC)c(OC)c2)cc1 (centres undefined)	-4.9*	i	i	i	i	0.39	i	i	i	i
O=C(c1nc2ccccc2s1)N1CCSCC1	-10*	i	i	i	i	-0.38	i	i	i	i
COc1ccccc1Nc1nc2ccccc2n2cnnc12	i	i	i	i	i	1.1	·	·	·	·
